Experimental data from ChEMBL document CHEMBL2046305, “Discovery of selective menaquinone biosynthesis inhibitors against Mycobacterium tuberculosis” (J Med Chem, 2012).
pIC50: −log10 of the molar value. ≈ marks a conversion by molar mass, not a printed value. Calls of active or inactive are those of the source. The calls are words filed in the database; no cut-off is given here.

How the values were obtained:
[1] = tested on: Mycobacterium tuberculosis; experiment: Bactericidal activity against Mycobacterium tuberculosis; assay type: functional
Staphylococcus aureus [2] = experiment: Bactericidal activity against Staphylococcus aureus; assay type: functional
[3] = tested on: Mycobacterium tuberculosis; experiment: Inhibition of Mycobacterium tuberculosis MenA using [3H]farnesyl and DHNA as substrate at 100 uM after 2 hrs
Procedure, shortened: (§1)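 Membrane fraction from mid-log cultures in 7H9/OADC, washed in saline, sonicated in MOPS pH 8/sucrose/MgCl2/2-mercaptoethanol buffer, spun 15,000 g then 200,000 g; the fraction was the enzyme source. DHNA (500 μM stock), MgCl2, 0.1% CHAPS, Tris pH 8, farnesyl diphosphate (200 μM stock) and inhibitor, 2 h at 37 °C. Quenched with 0.1 M AcOH/MeOH, extracted with hexanes, DMMK measured.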

Staphylococcus aureus [4] = experiment: Antibacterial activity against Staphylococcus aureus Seattle 1945 ATCC 25923 by agar plate diffusion method; assay type: functional
[5] = tested on: Mycobacterium tuberculosis; experiment: Antibacterial activity against Mycobacterium tuberculosis H37Rv ATCC 27294 by microplate alamar blue assay; assay type: functional
Procedure, shortened: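 Colorimetric microplate assay run under aerobic conditions; growth scored by the colour change of resazurin. Compounds showing at least 90% inhibition in a preliminary screen were retested at lower concentrations to give the MIC.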

[6] = tested on: Mycobacterium tuberculosis; experiment: Antibacterial activity against non-replicating Mycobacterium tuberculosis H37Rv ATCC 27294 by low oxygen recovery assay; assay type: functional
[7] = Inhibition of Mycobacterium tuberculosis MenA using [3H]farnesyl and DHNA as substrate after 2 hrs; procedure, shortened: as §1
Escherichia coli [8] = experiment: Growth inhibition of Escherichia coli Seattle ATCC 25922 at 5 to 10 ug/ml by microplate alamar blue assay; assay type: functional, organism-based
Staphylococcus aureus [9] = experiment: Inhibition of Staphylococcus aureus MenA using [3H]farnesyl and DHNA as substrate at 100 uM after 2 hrs; procedure, shortened: as §1
Escherichia coli [10] = experiment: Growth inhibition of Escherichia coli Seattle ATCC 25922 at 5 to 10 ug/ml by microplate alamar blue assay in presence of 50 uM VK2; assay type: functional, organism-based
Procedure, shortened: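 E. coli grown with inhibitor under anaerobic conditions; rescue tested by supplementing with menaquinone (VK2, 50 μM).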

[11] = Selectivity ratio of IC50 for african green monkey Vero cells to IC50 for Mycobacterium tuberculosis […]; assay type: ADME, cell-based; conditions: read-out: Ratio IC50
HepG2 = experiment: Cytotoxicity against human HepG2 cells after 72 hrs by MTT assay; assay type: cell-based; conditions: HepG2, 72 h
Procedure, shortened: (§2)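 Cell viability after 72 h exposure, tested at 10 times the H37Rv MIC; read-out was cellular conversion of MTT into formazan.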

[12] = Selectivity ratio of IC50 for human HepG2 cells to IC50 for Mycobacterium tuberculosis […]; assay type: ADME, cell-based; conditions: read-out: Ratio IC50
[13] = tested on: Mycobacterium intracellulare; experiment: Antibacterial activity against Mycobacterium intracellulare ATCC 15984 by microplate alamar blue assay; assay type: functional
Vero = experiment: Cytotoxicity against african green monkey Vero cells after 72 hrs by MTT assay; assay type: cell-based; conditions: Chlorocebus sabaeus; procedure, shortened: as §2
[14] = tested on: Mycolicibacterium smegmatis; experiment: Antibacterial activity against Mycobacterium smegmatis by microplate alamar blue assay; assay type: functional
Escherichia coli [15] = experiment: Antibacterial activity against Escherichia coli Seattle ATCC 25922 at 12.5 ug/ml by oxygen consumption assay; assay type: functional, organism-based
[16] = tested on: Mycobacterium tuberculosis; experiment: Ratio of MIC for rifampicin to compound MIC for non-replicating Mycobacterium tuberculosis H37Rv ATCC 27294 by low oxygen recovery assay; assay type: functional

Compound | MIC [1] | MIC (Staphylococcus aureus [2]) | inhibition [3] | MIC (Staphylococcus aureus [4]) | MIC [5] | MIC [6] | pIC50 [7] | growth inhibition (GI) (Escherichia coli [8]) | inhibition (Staphylococcus aureus [9]) | growth inhibition (GI) (Escherichia coli [10]) | selectivity ratio [11] | IC50 (HepG2) | selectivity ratio [12] | MIC [13] | IC50 (Vero) | MIC [14] | Activity (Escherichia coli [15]) | Ratio [16]
COc1ccc(CCNCCCOCCCCOc2ccc(C(=O)c3ccc(Cl)cc3)c(Cl)c2)cc1 | 15.5 mg/L (≈ 29.2 µM) | 0.5 mg/L (≈ 0.943 µM) | – | – | – | – | – | – | – | – | – | – | – | – | – | – | – | –
CCCCC(O)CN1CCC(COc2cccc(C(=O)c3ccc(Cl)cc3)c2)CC1 (racemic) | 8 mg/L (≈ 18.6 µM) | > 50 mg/L | Active | > 60 mg/L | 12.5 mg/L (≈ 29.1 µM) | 5.2 mg/L (≈ 12.1 µM) | 4.82 | Active | inactive | inactive | – | – | – | – | – | – | – | –
O=C(c1ccc(Cl)cc1)c1ccc(OC/C=C/COCCCNCCc2ccc(F)cc2)cc1Cl | 8 mg/L (≈ 15.5 µM) | 0.5 mg/L (≈ 0.968 µM) | – | – | – | – | – | – | – | – | – | – | – | – | – | – | – | –
CCCCCCCC(O)c1cccc(CN2CCC(COc3ccc(C(=O)c4ccc(Cl)cc4)c(Cl)c3)CC2)c1 (racemic) | 8 mg/L (≈ 13.7 µM) | > 50 mg/L | Active | > 60 mg/L | 12.5 mg/L (≈ 21.5 µM) | 1.88 mg/L (≈ 3.23 µM) | 4.70 | Active | inactive | inactive | – | – | – | – | – | – | – | –
CCCCCC[C@H](CN1CCC(COc2cccc(/C(=N\OC)c3ccc(Cl)cc3)c2)CC1)OC(N)=O | – | – | Active | > 60 mg/L | 2.31 mg/L (≈ 4.36 µM) | 0.85 mg/L (≈ 1.6 µM) | 5.92 | Active | inactive | inactive | > 10 | 25 mg/L (≈ 47.2 µM) | > 10 | 6.5 mg/L (≈ 12.3 µM) | 25 mg/L (≈ 47.2 µM) | 6.5 mg/L (≈ 12.3 µM) | – | –
CCCCCCCC(O)c1cccc(CN2CCC(COc3cccc(C(=O)c4ccc(Cl)cc4)c3)CC2)c1 (racemic) | 8 mg/L (≈ 14.6 µM) | > 50 mg/L | Active | > 60 mg/L | 12.5 mg/L (≈ 22.8 µM) | 1.88 mg/L (≈ 3.43 µM) | 4.82 | Active | inactive | inactive | – | – | – | – | – | – | – | –
CCCCCC[C@H](CN1CCC(COc2cccc(C(=O)c3ccc(Cl)cc3)c2)CC1)OC(N)=O | – | – | Active | > 60 mg/L | 2.31 mg/L (≈ 4.61 µM) | 0.85 mg/L (≈ 1.7 µM) | 5.82 | Active | inactive | inactive | – | 7.5 mg/L (≈ 15 µM) | – | 6.5 mg/L (≈ 13 µM) | 7.5 mg/L (≈ 15 µM) | 6.5 mg/L (≈ 13 µM) | Active | 1.7
O=C(c1ccc(Cl)cc1)c1ccc(OCc2cccc(CN3CCC(N4CCCCC4)CC3)c2)cc1Cl | 8 mg/L (≈ 14.9 µM) | 15.5 mg/L (≈ 28.8 µM) | – | – | – | – | – | – | – | – | – | – | – | – | – | – | – | –
CCCCCC[C@@H](CN1CCC(COc2ccc(C(=O)c3ccc(Cl)cc3)c(Cl)c2)CC1)OC(N)=O | – | – | Active | > 60 mg/L | 1.5 mg/L (≈ 2.8 µM) | 1.45 mg/L (≈ 2.71 µM) | 5.82 | Active | inactive | inactive | – | – | – | – | – | – | Active | –
COc1ccc(CCNC(CO)c2cccc(COc3cccc(C(=O)c4ccc(Cl)cc4)c3)c2)cc1 (racemic) | 8 mg/L (≈ 15.5 µM) | > 50 mg/L | Active | > 60 mg/L | 12.5 mg/L (≈ 24.2 µM) | 3 mg/L (≈ 5.81 µM) | 4.82 | Active | inactive | inactive | – | – | – | – | – | – | – | –
CC(C)=CC(O)C/C(C)=C/CC/C(C)=C/Cc1c(C)n(O)c2ccccc2c1=O (stereo unspecified) [AURACHIN RE] | 25 mg/L (≈ 63.2 µM) | 3.1 mg/L (≈ 7.84 µM) | – | – | – | – | – | – | – | – | – | – | – | – | – | – | – | –
CCCCC(O)CN1CCC(COc2ccc(C(=O)c3ccc(Cl)cc3)c(Cl)c2)CC1 (racemic) | 0.5 mg/L (≈ 1.08 µM) | > 50 mg/L | Active | > 60 mg/L | 6.25 mg/L (≈ 13.5 µM) | 2.82 mg/L (≈ 6.07 µM) | 4.82 | Active | inactive | inactive | – | – | – | – | – | – | – | –
CCCCCCC[C@H](O)c1cccc(CN2CCC(COc3ccc(C(=O)c4ccc(Cl)cc4)c(Cl)c3)CC2)c1 | – | – | Active | > 60 mg/L | 12.5 mg/L (≈ 21.5 µM) | 1.88 mg/L (≈ 3.23 µM) | 4.82 | Active | inactive | inactive | – | – | – | – | – | – | – | –
CCCCCCC[C@H](O)c1cccc(CN2CCC(COc3ccc(/C(=N\OC)c4ccc(Cl)cc4)c(Cl)c3)CC2)c1 | – | – | Active | > 60 mg/L | 12.5 mg/L (≈ 20.4 µM) | 5.54 mg/L (≈ 9.06 µM) | 4.70 | Active | inactive | inactive | – | – | – | – | – | – | – | –
C=CCN(C)CCCCCCCCOc1ccc(C(=O)c2ccc(Cl)cc2)c(Cl)c1 | 0.5 mg/L (≈ 1.11 µM) | 15.5 mg/L (≈ 34.6 µM) | – | – | – | – | – | – | – | – | – | – | – | – | – | – | – | –
CCCCCCC[C@H](O)c1cccc(CN2CCC(COc3cccc(C(=O)c4ccc(Cl)cc4)c3)CC2)c1 | – | – | Active | > 60 mg/L | 12.5 mg/L (≈ 22.8 µM) | 1.88 mg/L (≈ 3.43 µM) | 4.60 | Active | inactive | inactive | – | – | – | – | – | – | – | –
